Assay results as given in ChEMBL document CHEMBL1811860, “Synthesis and inhibitory activity of sialic acid derivatives targeted at viral sialate-O-acetylesterases” (Eur J Med Chem, 2011).

Tests used:
[1] = Inhibition of influenza C virus 9-SOAE assessed as inhibition of hydrolysis of pNPA
How it was run: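 Esterase came from whole virions purified by ultracentrifugation through a 20% sucrose cushion (1.5 h, 4 °C) and resuspended in PBS pH 7.4. Enzyme was preincubated with sialoside for 30 min at room temperature. pNPA (10 µl of 100 mM acetonitrile stock) was then added in PBS pH 7.4 to 1 ml, and A400 was monitored. Read-out was % inhibition of pNPA hydrolysis.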

[2] = Inhibition of Bovine coronavirus 9-SOAE expressed in Sf9 cells assessed as inhibition of hydrolysis of pNPA at 0.5 mM
[3] = Inhibition of recombinant influenza C virus C/Cal/78 GFP-tagged 9-SOAE expressed in Sf9 cells assessed as inhibition of hydrolysis of pNPA at 0.5 mM
How it was run: (§1)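 EGFP-fused haemagglutinin-esterase was made in serum-free Sf9 cultures via recombinant baculovirus and recovered from supernatant by ultracentrifugation (1.5 h, 4 °C). It was preincubated with sialoside for 30 min at room temperature. pNPA (10 µl of 100 mM acetonitrile stock) was added in PBS pH 7.4 to 1 ml, and A400 was followed. Read-out was % inhibition of pNPA hydrolysis.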

[4] = Inhibition of recombinant influenza C virus C/Cal/78 GFP-tagged 9-SOAE expressed in Sf9 cells assessed as inhibition of Neu5,9Ac2 hydrolysis at 1 mM by fluorimetric HPLC analysis
How it was run: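 Baculovirus/Sf9-expressed EGFP fusion (10 mU) was preincubated with 1 mM sialoside in PBS pH 7.4 for 30 min at room temperature. Free O-acetylated sialic acid or bovine submandibular mucin (10 µg) was then added and incubated at 37 °C for 20–240 min. Mucin samples were hydrolysed in 2 M propionic acid (80 °C, 2 h). Sialic acids were analysed by reverse-phase HPLC with fluorimetric detection.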

[5] = Inhibition of Bovine coronavirus […] assessed as inhibition of hydrolysis of pNPA at 1 mM; conditions: Sf9
[6] = Inhibition of Influenza C virus C/JJ/50 9-SOAE expressed in Sf9 cells assessed as inhibition of hydrolysis of pNPA at 1 mM
[7] = Inhibition of recombinant influenza C virus C/Cal/78 GFP-tagged 9-SOAE expressed in Sf9 cells assessed as inhibition of hydrolysis of pNPA at 5 mM; how it was run: as §1
[8] = Inhibition of recombinant influenza C virus C/Cal/78 GFP-tagged 9-SOAE expressed in Sf9 cells assessed as inhibition of hydrolysis of pNPA at 2 mM; how it was run: as §1
[9] = Inhibition of recombinant influenza C virus C/Cal/78 GFP-tagged 9-SOAE expressed in Sf9 cells assessed as inhibition of hydrolysis of pNPA at 1 mM; how it was run: as §1
[10] = Inhibition of Bovine coronavirus 9-SOAE expressed in Sf9 cells assessed as inhibition of hydrolysis of pNPA at 2 mM
[11] = Inhibition of SDAV GFP-tagged 9-SOAE expressed in Sf9 cells assessed as inhibition of hydrolysis of pNPA at 0.1 mM; conditions: Rat sialodacryoadenitis coronavirus; how it was run: as §1
[12] = Inhibition of MHV S 4-SOAE expressed in Sf9 cells assessed as inhibition of hydrolysis of pNPA at 1 mM; conditions: Murine coronavirus
[13] = Inhibition of MHV S 4-SOAE expressed in Sf9 cells assessed as inhibition of hydrolysis of pNPA at 5 mM; conditions: Murine coronavirus
[14] = Inhibition of SDAV GFP-tagged 9-SOAE expressed in Sf9 cells assessed as inhibition of hydrolysis of pNPA at 5 mM; conditions: Rat sialodacryoadenitis coronavirus; how it was run: as §1
[15] = Inhibition of MHV S 4-SOAE expressed in Sf9 cells assessed as inhibition of hydrolysis of pNPA at 0.5 mM; conditions: Murine coronavirus
[16] = Inhibition of SDAV GFP-tagged 9-SOAE expressed in Sf9 cells assessed as inhibition of hydrolysis of pNPA at 1 mM; conditions: Rat sialodacryoadenitis coronavirus; how it was run: as §1
[17] = Inhibition of SDAV GFP-tagged 9-SOAE expressed in Sf9 cells assessed as inhibition of hydrolysis of pNPA at 0.5 mM; conditions: Rat sialodacryoadenitis coronavirus; how it was run: as §1
[18] = Inhibition of MHV S 4-SOAE expressed in Sf9 cells assessed as inhibition of hydrolysis of pNPA at 0.1 mM; conditions: Murine coronavirus

Compound: ((2S,4S,5R,6R)-5-acetamido-6-((1R,2R)-3-acetamido-1,2-dihydroxypropyl)-2-carboxy-4-hydroxytetrahydro-2H-pyran-2-ylthio)(methyl)mercury
- Ki [1]: 4.2 mM

Compound: C=CCO[C@]1(C(=O)O)C[C@H](O)[C@@H](NC(C)=O)[C@H]([C@H](O)[C@H](O)COC)O1
- inhibition [2]: 2.86%
- inhibition [3]: 22.9%
- inhibition [4]: 10%
- inhibition [5]: 9%
- inhibition [6]: 8.63%
- inhibition [7]: 85.8%
- inhibition [8]: 33%
- inhibition [9]: 22.4%
- inhibition [10]: < 0%

Compound: C=CCO[C@]1(C(=O)O)C[C@H](OC)[C@@H](NC(C)=O)[C@H]([C@H](O)[C@H](O)CO)O1
- inhibition [11]: 2.13%
- inhibition [12]: 8.31%
- inhibition [13]: 7.73%
- inhibition [14]: 8.73%
- inhibition [15]: 0%
- inhibition [16]: 0.51%
- inhibition [17]: 2.56%
- inhibition [18]: 4%
